T cruzi inh = blocks replication of Trypanosoma cruzi. inhibition, % (concentration not given with the values). AID 1885. 300,000 compounds, 1.4% hits. T. cruzi beta-gal in NIH3T3, luminescence, 90 h;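 active means mean inhibition across valid replicates above about 55%, limit read from the data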;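 further: signal also drops with host cell toxicity which is not excluded here; higher percent means less beta-gal luminescence so fewer parasites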
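Assay system: NIH/3T3 fibroblasts plus reporter T. cruzi. Amount: NIH/3T3 cells, 5,000 per well. Buffer or medium: DMEM, 2% fetal bovine serum. Doses: compound pinned at 50 nL/well, DMSO. Schedule: ≥90 h infection period, 3 h prior cell attachment. Signal: luminescent β-galactosidase signal after 60 min lysis. Read-out: parasite load inhibition, %.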
CSC inhib = blocks cancer stem cells. cancer stem cell-like cells viability, luminescence. inhibition, % at 7.5 µM. 300,000 compounds, 1.1% hits. AID 2717; in the data active means inhibition above about 75%; tested in HMLE shEcad cells
Beta apoptosis = beta cell apoptosis inhibition; INS-1E cytokine-induced death, ATP luminescence, 48 h; percent of positive-control rescue, neutral wells zero; protection from apoptosis, % (concentration not given with the values); 300,000 compounds, 0.8% hits; AID 435005;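 active means Every replicate reaches about 75%, or at least half do and their mean reaches it too, limit read from the data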;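 further: higher means more ATP so stronger rescue from cytokine killing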
SKKanGAS inh = inhibitors of SKKanGAS S. pyogenes growth in kanamycin (SK-promoter or general growth effect). BacTiter-Glo, 6 h. inhibition, % at 7.5 µM. 300,000 compounds, 1.3% hits;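 active means mean replicate score, as percent of positive control median, at least 50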;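 further: strain carries kanamycin resistance gene driven by streptokinase promoter and grows in 40 µg/ml kanamycin; loss of luminescence reflects streptokinase promoter inhibition or plain growth inhibition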
Mdm2 MdmX PPI = inhibitors of human Mdm2/MdmX interaction; O15151+Q00987; SaOS-2 split-luciferase Mdm2/MdmX complementation, luminescence; inhibition, % at 8 µM; 330,000 compounds, 3% hits; AID 485346;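 active means inhibition of at least 50% at 8 µM in the primary screen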
L major viab = Leishmania major promastigote growth inhibition; inhibition, % at 10 µM; 200,000 compounds, 9% hits; Leishmania major promastigotes, resazurin fluorescence viability; in the data active means inhibition above about 50%;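 further: promastigotes grown with compound for 44 hours at 28 °C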
Mdm2 MdmX conf = human Mdm2/MdmX binding inhibition, confirmed. 10,000 compounds, 55% hits. luminescent assay. inhibition, % at 8 µM. shares compounds with Mdm2 MdmX PPI; in the data active means inhibition above about 40%
FLuc counter = inhibits full-length luciferase, flagging false Mdm2/MdmX hits | shares compounds with Mdm2 MdmX PPI | SaOS-2 full-length luciferase counterscreen, luminescence | inhibition, % at 8 µM | 6,200 compounds, 77% hits | AID 504607;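 active means mean inhibition at 8 µM reaching about 37%, which flags the compound as non-specific, limit read from the data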;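 further: p53-null SaOS-2 cells with luciferase driven by a doxycycline-inducible promoter; compound on cells about two nights before reading with doxycycline added after day one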
Of the large screens only hits and unclear results are named; the others gave an inactive call (follow-up assays come after a bar, where shown). A selection: hits, their analogues and other compounds. The true share with any hit is near 9.4%.

Oc1ccc(C=Nc2cccc3ncccc23)c(O)c1	none
Cc1ccc(C)c(N2CCN(C(=O)CN3C(=S)NC(C)(C)CC3C)CC2)c1 (centres undefined)	none
Cc1[nH]n(-c2nc(-c3ccc(Cl)cc3)cs2)c(=O)c1N=Nc1ccc(O)cc1	T cruzi inh inconclusive, SKKanGAS inh 60.8, Mdm2 MdmX PPI 63.4, L major viab 71.5 | Mdm2 MdmX conf inactive | FLuc counter 83.2
CCOc1cc(N(CC)CC)ccc1/C=C(/C#N)c1nc2ccccc2[nH]1	T cruzi inh inconclusive, Mdm2 MdmX PPI 50.6, L major viab 79.9 | Mdm2 MdmX conf 47.4 | FLuc counter 91.8
Cn1c(SCC(=O)NC2CCCCC2)nnc1-c1ccccc1O	none (no result: L major viab)
O=[N+]([O-])c1cc(C(F)(F)F)ccc1NCCNC(=S)Nc1ccc(Cl)cc1	T cruzi inh inconclusive, CSC inhib 105.8, SKKanGAS inh 73.0, Mdm2 MdmX PPI 89.0, L major viab 100.5 | Mdm2 MdmX conf inactive
O=C(Nc1ccccc1)c1cccc(NC(=O)c2ccco2)c1	none (no result: L major viab)
Cc1ccc(NC(=O)CS(=O)CC(=O)N(CC(=O)NC(C)(C)C)c2cccc(C)c2C)cc1 (centres undefined)	none (no result: L major viab)
CC1=C(C(=O)OCc2ccccc2)C(c2ccc(C#N)cc2)NC(=O)N1CCCC(=O)O (centres undefined)	none
Cc1ccc(C2CC(C(F)F)n3ncc(C(=O)Nc4c(C)nn(Cc5c(F)cccc5Cl)c4C)c3N2)cc1 (centres undefined)	T cruzi inh inconclusive, Mdm2 MdmX PPI 69.9 | Mdm2 MdmX conf inactive
Cc1cccc(C)c1NC(=O)Cn1cnc2c(=O)n(C)c(=O)n(C)c21	none
C/C(=N\NC(=O)c1ccccc1O)C1CC1	Mdm2 MdmX PPI 52 (no result: L major viab) | Mdm2 MdmX conf inactive
CCc1ccc(/C=C/C(=O)c2c(C)cc(C)[nH]c2=O)cc1	Mdm2 MdmX PPI 72, L major viab 59 | Mdm2 MdmX conf 48 | FLuc counter inactive
O=C(N/N=C/c1ccccc1O)c1cccc2ccccc12	SKKanGAS inh 106, Mdm2 MdmX PPI 53 (no result: CSC inhib, Beta apoptosis, L major viab) | Mdm2 MdmX conf 53 | FLuc counter 46
O=C(c1ccccc1Cl)N1N=C(c2ccc(Br)cc2)CC1c1nc2ccccc2[nH]1 (centres undefined)	Mdm2 MdmX PPI 71 | Mdm2 MdmX conf 50 | FLuc counter 90
Cc1ccc(-n2c(O)c(C=NCc3ccccn3)c3ccccc3c2=O)cc1C	Mdm2 MdmX PPI 51, L major viab 71 | Mdm2 MdmX conf inactive
O=C(NC1(Cc2ccccc2)CCN(Cc2ccc(-c3ccccc3)cc2)C1=O)c1ccccc1 (centres undefined)	Mdm2 MdmX PPI 63 (no result: T cruzi inh, SKKanGAS inh, L major viab) | Mdm2 MdmX conf 41 | FLuc counter 77
COc1ccc(C(=O)c2c(C(F)(F)F)oc3c2C(=O)c2ccccc2C3=O)cc1OC	T cruzi inh 64.7, CSC inhib 101.5, SKKanGAS inh 99.8, Mdm2 MdmX PPI 85.7, L major viab 100.3 (no result: Beta apoptosis) | Mdm2 MdmX conf 71.5 | FLuc counter inactive

Compound activity from PubChem BioAssay.
